Experiments:
[1] = system: HER2; experiment: Western blot of Hsp90 client protein HER2 in SK-BR-3 cells; type: cell-based, human; conditions: 20 μM, 12 h
In short: (§1)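 SK‐BR‐3 cells (DMEM, 10 % FBS) were exposed to test compound at 20 μM for 12 h, washed in ice-cold PBS and lysed in SDS sample buffer. Equal lysate amounts went through SDS‐PAGE and PVDF transfer, with blocking in 5 % milk/TBST pH 7.6. Primary antibodies were applied overnight at 4 °C and secondary antibodies 2 h at room temperature. Detection was by ECL.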

[2] = system: breast cancer SK-BR-3 cell line; experiment: SRB anti-proliferative assay, SK-BR-3; type: cell-based; conditions: Homo sapiens, SK-BR-3, 120 h, read-out: SK-BR-3 (IC50±SD, μM) for 120 h
In short: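 Cells from ATCC, grown in DMEM with 10 % FBS at 37 °C and 5 % CO2. Seeded in 96-well plates overnight, then exposed to increasing concentrations in triplicate for 72 h, or for a prolonged 120 h. Growth was read by sulforhodamine B staining at OD 510 nm. IC50 came from curve fitting.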

[3] = system: A549 and SK-BR-3 cell lines; experiment: Autophagy observed under the microscope; type: cell-based, human; conditions: 10 μM
[4] = target: recombinant human full-length Hsp90α (Homo sapiens, UniProt P07900); experiment: FP assay, competition with FITC-GM; type: binding
[5] = system: Hsp72; experiment: Western blot of Hsp72; type: cell-based, human; conditions: SK-BR-3 cells, 20 μM, 12 h
In short: as §1

| Structure (SMILES) | expression of HER2 [1] | other results |
| --- | --- | --- |
| Brc1ccc(Nc2nc(NCc3ccccc3)nc(NCc3ccccc3)n2)cc1 [Compound A25] | obviously reduced | – |
| NNc1nc(Nc2ccccc2)nc(Nc2ccc(Br)cc2)n1 [Compound A20] | obviously reduced | – |
| Cc1cc(C)n(-c2nc(NN=Cc3c[nH]c4ccccc34)nc(Nc3ccc(Br)cc3)n2)n1 [Compound A1, 4‐(2‐((1H‐indol‐3‐yl)methylene)hydrazinyl)‐N‐(4‐bromophenyl)‐6‐(3,5‐dimethyl‐1H‐pyrazol‐1‐yl)‐1,3,5‐triazin‐2‐amine] | obviously reduced | IC50 [2]: 10.8 ± 1.3 µM; induction of autophagy [3]: little autophagy was induced; competition with FITC-GM for binding to Hsp90α [4]: failed to compete |
| Brc1ccc(Nc2nc(N/N=C\c3c[nH]c4ccccc34)nc(Nc3ccccc3)n2)cc1 [Compound A16] | obviously reduced | – |
| NNc1nc(NCc2ccccc2)nc(Nc2ccc(Br)cc2)n1 [Compound A22] | obviously reduced | – |
| CCCNc1nc(NCCC)nc(Nc2ccc(Br)cc2)n1 [Compound A24] | obviously reduced | – |
| COC1=C2C[C@@H](C)C[C@H](OC)[C@H](O)[C@@H](C)/C=C(\C)[C@H](OC(N)=O)[C@@H](OC)/C=C\C=C(/C)C(=O)NC(=CC1=O)C2=O [GM, geldanamycin] | – | induction of Hsp72 [5]: induced |

Source: paper PMC6437812 (ChemistryOpen, 2019)
